# Published values of several laboratories.
# Lines come from different studies, so protocols differ.
Compound,organism,test,test system,setting,measurement,result
CC(C(=O)O)N1C2=NC(c3ccc(Cl)cc3)C3=C(OC(C)(C)OC3=O)N2NC1(C)c1ccccc1O (stereo not drawn),Streptococcus pyogenes,microbial growth,ATCC19615,"10 µg/mL, 24 h",inhibition zone,8 mm
C/C(O)=C1\C(=O)C(CC(C)C)N(C(=O)CCCCCc2ccccc2)C1=O (stereo not drawn),Stenotrophomonas maltophilia,microbial growth,ATCC13637,,MIC,> 200 µg/mL
CN(c1ccc(F)cc1)c1c(-c2ccc(F)cn2)nc2ccccn12,Leishmania infantum,parasite growth,,"intracellular, amastigote",EC50,1.26 µM
O=C1NC(=S)S/C1=C\c1c2ccccc2c(-c2ccc(N(c3ccccc3)c3ccccc3)cc2)c2ccccc12,Streptococcus pyogenes,"microbial killing, broth dilution",ATCC19615,,MBC,> 1000 µg/mL
Cc1ccccc1-c1c(-c2ccccn2)nc2n1CCC2,Leishmania infantum,parasite growth,,"5 days, intracellular, amastigote",EC50,1 µM
O=C(O)CN1C(=O)/C(=C/c2ccc(-c3ccc(N(c4ccccc4)c4ccccc4)cc3)cc2)SC1=S,Streptococcus pyogenes,"microbial killing, broth dilution",ATCC19615,,MBC,500 µg/mL
CC(=O)C1=C(C)N2NC(c3ccccc3O)N(C(Cc3c[nH]c4ccccc34)C(=O)O)C2=NC1c1ccc(Cl)cc1 (stereo not drawn),Streptococcus pyogenes,microbial growth,ATCC19615,"15 µg/mL, 24 h",inhibition zone,30 mm
O=C(O)CN1C(=O)/C(=C/c2c3ccccc3c(-c3ccc(N(c4ccccc4)c4ccccc4)cc3)c3ccccc23)SC1=S,Streptococcus pyogenes,"microbial growth, broth dilution",ATCC19615,,MIC,> 1000 µg/mL
O=C1C(=Cc2ccc(O)c(O)c2)Oc2ccccc21,Streptococcus mutans,microbial growth,UA159,50 µM,inhibition,40%
O=C(N[C@@H](Cc1ccccc1)C(=O)c1c[nH]nn1)[C@H](Cc1ccccc1)NC(=O)N1CCOCC1,Leishmania infantum,parasite growth,,"intracellular, amastigote",IC50,> 64 µM
O=C(O)CN1C(=O)/C(=C/c2ccc(-c3ccc(N(c4ccccc4)c4ccccc4)cc3)c3ccccc23)SC1=S,Streptococcus pyogenes,"microbial growth, broth dilution",ATCC19615,,MIC,1000 µg/mL
O=C(Nc1ccccc1-c1ccc(F)c(F)c1)c1nccnc1C(F)(F)F,Diaporthe citri,microbial growth,,,EC50,> 100 µg/mL
CS(=O)(=O)c1ccc(-c2c(-c3ccccn3)nc3n2CCC3)cc1,Leishmania infantum,parasite growth,,"intracellular, amastigote",IC50,> 64 µM
CCOC(=O)C1=C(C)N2NC(C)(c3ccccc3O)N(C(Cc3c[nH]c4ccccc34)C(=O)O)C2=NC1c1ccc(Cl)cc1 (stereo not drawn),Streptococcus pyogenes,microbial growth,ATCC19615,"10 µg/mL, 24 h",inhibition zone,17 mm
O=C(O)CN1C(=O)/C(=C/c2ccc(-c3ccc(N(c4ccccc4)c4ccccc4)cc3)c3ccccc23)NC1=S,Streptococcus pyogenes,"microbial killing, broth dilution",ATCC19615,,MBC,> 1000 µg/mL
CC(=O)C1=C(C)N2NC(C)(c3ccccc3O)N(C(Cc3c[nH]c4ccccc34)C(=O)O)C2=NC1c1ccc(Cl)cc1 (stereo not drawn),Streptococcus pyogenes,microbial growth,ATCC19615,"15 µg/mL, 24 h",inhibition zone,32 mm
C[Si](C)(C)c1cc(C(=O)[C@H](Cc2ccccc2)NC(=O)[C@H](Cc2ccccc2)NC(=O)N2CCOCC2)no1 (mixture of isomers),Leishmania infantum,parasite growth,,"intracellular, amastigote",IC50,> 64 µM
c1ccc(-c2nc3n(c2-c2cccnc2)CCC3)nc1,Leishmania infantum,parasite growth,,"intracellular, amastigote",IC50,> 64 µM
CC(C(=O)O)N1c2nc(-c3ccc(Cl)cc3)c(C#N)c(=O)n2NC1(C)c1ccccc1O (stereo not drawn),Streptococcus pyogenes,microbial growth,ATCC19615,"10 µg/mL, 24 h",inhibition zone,16 mm
Fc1ccc(Nc2c(-c3ccccn3)nc3ccccn23)cc1,Leishmania infantum,parasite growth,,"intracellular, amastigote",IC50,8.11 µM
O=C(O)CN1C(=O)/C(=C/c2c3ccccc3c(-c3ccc(N(c4ccccc4)c4ccccc4)cc3)c3ccccc23)NC1=S,Streptococcus mutans,"microbial growth, broth dilution",ATCC25175,,MIC,> 1000 µg/mL
O=C1C(=Cc2cc(O)cc(O)c2)Oc2ccccc21,Streptococcus mutans,microbial growth,UA159,50 µM,inhibition,30%
O=C(N[C@@H](Cc1ccccc1)C(=O)c1noc(-c2ccccc2)n1)[C@H](Cc1ccccc1)NC(=O)N1CCOCC1,Leishmania infantum,parasite growth,,"intracellular, amastigote",IC50,> 64 µM
CN[C@H](CC(C)C)C(=O)N[C@H]1C(=O)N[C@@H](CC(N)=O)C(=O)N[C@H]2C(=O)N[C@H]3C(=O)N[C@H](C(=O)N[C@H](C(=O)O)c4cc(O)cc(O)c4-c4cc3ccc4O)[C@H](O)c3ccc(c(Cl)c3)Oc3cc2cc(c3O[C@@H]2O[C@H](CO)[C@@H](O)[C@H](O)[C@H]2O[C@H]2C[C@](C)(N)[C@H](O)[C@H](C)O2)Oc2ccc(cc2Cl)[C@H]1O,Streptococcus pyogenes,microbial killing,,,MBC,> 32 µg/mL
C/C(O)=C1\C(=O)C(CC(C)C)N(C(=O)C=Cc2ccccc2)C1=O (stereo not drawn),Stenotrophomonas maltophilia,microbial growth,ATCC13637,,MIC,> 200 µg/mL
O=C1NC(=S)S/C1=C\c1ccc(-c2ccc(N(c3ccccc3)c3ccccc3)cc2)cc1,Streptococcus mutans,"microbial killing, broth dilution",ATCC25175,,MBC,> 1000 µg/mL
Clc1cccc(-c2c(-c3ccccn3)nc3n2CCC3)c1,Leishmania infantum,parasite growth,,"5 days, intracellular, amastigote",EC50,0.794 µM
CC(=O)C1=C(C)N2NC(C)(c3ccccc3O)N(C(C)C(=O)O)C2=NC1c1ccc(Cl)cc1 (stereo not drawn),Streptococcus pyogenes,microbial growth,ATCC19615,"15 µg/mL, 24 h",inhibition zone,18 mm
c1ccc(-c2c(-c3ccccn3)nc3n2CCC3)cc1,Leishmania infantum,parasite growth,,"5 days, intracellular, amastigote",EC50,2 µM
CCCCCCC/C=C/C(=O)N1C(=O)/C(=C(/C)O)C(=O)C1Cc1ccc(OC(C)(C)C)cc1 (stereo not drawn),Stenotrophomonas maltophilia,microbial growth,ATCC13637,,MIC,> 200 µg/mL
O=C(N[C@@H](Cc1ccccc1)C(=O)c1ncc(-c2ccccc2)o1)[C@H](Cc1ccccc1)NC(=O)N1CCOCC1,Leishmania infantum,parasite growth,,"intracellular, amastigote",IC50,> 64 µM
Fc1ccc(Nc2c(Cn3cccn3)nc3ccccn23)cc1,Leishmania infantum,parasite growth,,"intracellular, amastigote",IC50,> 64 µM
"O=C(N[C@@H](Cc1ccccc1)C(=O)c1cc(-c2ccccc2)on1)[C@H](Cc1ccccc1)NC(=O)N1CCOCC1 (single isomer, unassigned)",Leishmania infantum,parasite growth,,"intracellular, amastigote",IC50,> 64 µM
O=C1NC(=S)N/C1=C\c1ccc(-c2ccc(N(c3ccccc3)c3ccccc3)cc2)c2ccccc12,Streptococcus pyogenes,"microbial killing, broth dilution",ATCC19615,,MBC,> 1000 µg/mL
O=C(N[C@@H](Cc1ccccc1)C(=O)c1nc2ccccc2o1)[C@H](Cc1ccccc1)NC(=O)N1CCOCC1,Leishmania infantum,parasite growth,,"intracellular, amastigote",IC50,> 64 µM
CCOC(=O)C1=C(C)N2NC(c3ccccc3O)N(C(Cc3c[nH]c4ccccc34)C(=O)O)C2=NC1c1ccc(Cl)cc1 (stereo not drawn),Streptococcus pyogenes,microbial growth,ATCC19615,"15 µg/mL, 24 h",inhibition zone,32 mm
